ChEMBL document CHEMBL4368937, “Design, synthesis and biological evaluation of low molecular weight CXCR4 ligands” (Bioorg Med Chem, 2019)

Assays:
[1] = biological target: T1, C-X-C chemokine receptor type 4 (Homo sapiens, UniProt P61073); experiment: Competitive inhibition of TAMRAAc-TZ14011 binding to CXCR4 (unknown origin) expressed in CHO cells at 1 uM in presence of ZnCl2 by NanoBRET assay relative to control; assay type: cell-based
Summary of the method: (§1)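 Single-point competition in CHO cells stably expressing N-terminally Nluc-tagged CXCR4 (5 x 10^4 cells, seeded 24 h earlier at 37 °C, 5% CO2, medium then replaced with OptiMEM). Cells were incubated with 10 nM TAMRA-Ac-TZ14011 plus 1 µM compound, without or with 10 µM ZnCl2 (10 eq), for 1 h at 25 °C. Furimazine was added and BRET read as acceptor (>610 nm) over donor (460 nm). Inhibition is relative to no compound and to excess Ac-TZ14011; mean ± SEM, n = 3.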

[2] = biological target: T1, C-X-C chemokine receptor type 4; experiment: Competitive inhibition of TAMRAAc-TZ14011 binding to CXCR4 (unknown origin) expressed in CHO cells at 1 uM in absence of ZnCl2 by NanoBRET assay relative to control; assay type: cell-based; summary of the method: as §1
[3] = biological target: T1, C-X-C chemokine receptor type 4; experiment: Competitive inhibition of [125I]-CXCL12 binding to CXCR4 in human Jurkat cells at 1 uM in absence of ZnCl2 after 2 hrs by gamma counting analysis relative to control; assay type: cell-based
[4] = biological target: T1, C-X-C chemokine receptor type 4; experiment: Competitive inhibition of [125I]-CXCL12 binding to CXCR4 in human Jurkat cells at 1 uM in presence of ZnCl2 after 2 hrs by gamma counting analysis relative to control; assay type: cell-based
[5] = biological target: T1, C-X-C chemokine receptor type 4; experiment: Competitive inhibition of TAMRAAc-TZ14011 binding to CXCR4 (unknown origin) expressed in CHO cells in presence of ZnCl2 by NanoBRET assay relative to control; assay type: cell-based
Summary of the method: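 Cells were incubated with 10 nM TAMRA-Ac-TZ14011 and compound plus ZnCl2 (10 eq). Furimazine was added and BRET ratio taken as >610 nm over 460 nm emission. Inhibition is scaled between no compound and excess Ac-TZ14011.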

[6] = system: Human immunodeficiency virus 1; experiment: Antiviral activity against X4 tropic HIV-1 NL4-3 infected in human MT4 cells assessed as protection against virus-induced cytopathic effect in absence of ZnCl2 after 5 days by MTT assay; assay type: functional, organism-based; settings: Human immunodeficiency virus 1, NL4-3, MT4, 120 h
Summary of the method: (§2)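 Protection of MT-4 cells from X4 HIV-1 NL4-3 cytopathicity. Infected cells (MOI 0.001, 2.0 × 10^4 cells/well) received graded compound concentrations, without or with ZnCl2 (10 eq), for 5 days at 37 °C. Viable cells were counted by MTT. EC50 is the concentration giving 50% protection; mean of at least three independent experiments.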

[7] = system: Human immunodeficiency virus 1; experiment: Antiviral activity against X4 tropic HIV-1 NL4-3 infected in human MT4 cells assessed as protection against virus-induced cytopathic effect in presence of ZnCl2 after 5 days by MTT assay; assay type: functional, organism-based; settings: Human immunodeficiency virus 1, NL4-3, MT4, 120 h; summary of the method: as §2
[8] = Cytotoxicity against human MT4 cells in absence of ZnCl2; assay type: cell-based
[9] = Cytotoxicity against human MT4 cells in presence of ZnCl2; assay type: cell-based
Summary of the method: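 MT-4 viability with compound plus ZnCl2 (10 eq). CC50 is the concentration giving 50% reduction in viable cells; mean of at least three independent experiments.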

[10] = system: Human immunodeficiency virus 1; experiment: Antiviral activity against R5 tropic HIV-1 NL(AD8) infected in human MT4 cells assessed as protection against virus-induced cytopathic effect at 10 uM in presence of ZnCl2 after 5 days by MTT assay; assay type: functional; settings: Human immunodeficiency virus 1, NL(AD8), MT4, 120 h
[11] = system: Human immunodeficiency virus 1; experiment: Antiviral activity against R5 tropic HIV-1 NL(AD8) infected in human MT4 cells assessed as protection against virus-induced cytopathic effect at 10 uM in absence of ZnCl2 after 5 days by MTT assay; assay type: functional; settings: Human immunodeficiency virus 1, NL(AD8), MT4, 120 h

T1 sequence (P61073 whole entry): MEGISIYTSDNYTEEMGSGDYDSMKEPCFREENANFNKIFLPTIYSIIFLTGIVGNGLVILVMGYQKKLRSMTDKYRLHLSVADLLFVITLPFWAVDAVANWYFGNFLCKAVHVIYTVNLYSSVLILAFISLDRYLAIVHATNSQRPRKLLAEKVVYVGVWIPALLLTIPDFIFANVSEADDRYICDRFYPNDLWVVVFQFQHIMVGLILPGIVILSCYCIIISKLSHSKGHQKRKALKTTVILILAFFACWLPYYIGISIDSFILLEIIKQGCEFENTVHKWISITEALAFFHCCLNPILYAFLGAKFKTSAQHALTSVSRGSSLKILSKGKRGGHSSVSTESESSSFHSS

inhibition [1]: 107%
inhibition [2]: 81.5%
inhibition [3]: 81.7%
inhibition [4]: 77.3%
IC50 [5]: 1.6 nM
Compound: c1ccc(CN(Cc2ccc3c(CN4CCCNCCNCCCNCC4)cccc3c2)Cc2ccccn2)nc1
EC50 [6]: 220 nM
EC50 [7]: 28 nM
CC50 [8]: > 10000 nM
CC50 [9]: > 10000 nM
inhibition at 10 µM [10]: < 30%
inhibition at 10 µM [11]: < 30%
